This note sets out measurements from ChEMBL document CHEMBL1132961 (J Med Chem, 2000).

As a reminder, the EC50 is the concentration that produces a half-maximal response. Low readings indicate higher potency in that assay, high ones lower potency in that assay. What is called AUC is concentration integrated over time. In general, residual activity refers to the signal under treatment as a percentage of the control signal. A word on the Ki: it is the dissociation constant of the complex between target and ligand, obtained from inhibition or displacement. Read a high Ki as lower affinity.

The test system of series [1] is CCRF-CEM. The series can be described thus: (§1) Concentration which elicits cytotoxicity in 50% of uninfected human lymphocyte derived CEM cells. The note with it: ccrf-cem, read-out: TC50 (the source's name). It is filed as cell-based. In a few lines:
(§2)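 Cytotoxicity measured in uninfected human lymphocyte-derived CEM cells by XTT protocol.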

Series [2] relates to Human immunodeficiency virus 1. The series can be described thus: Effective concentration at which 50% of the HIV-IIIB-infected human lymphocyte-derived CEM cells protected from HIV-1 infection.
Series [3] can be described thus: AUC value in mice. Type of series: ADME, organism-based. Conditions: mouse, plasma. In a few lines:
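Mice dosed orally by gavage at 25 mg/kg. Vehicle was usually 20% 0.1 N NaOH/80% 0.5% methylcellulose, and in two cases 20% 0.1 N NaOH/80% PEG 400. Plasma Cmax and AUC measured; AUC not determined where Cmax was too low.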

Series [4] can be described thus: as §1. Type of series: cell-based, CCRF-CEM. Conditions: uninfected CCRF-CEM cells, read-out: TC50 (the source's name). In a few lines:
as §2

Series [5] is described as follows: (§3) Effective concentration required for antiviral activity against HIV-1 1002-60 in PBMC cells. Type of series: functional, cell-based. Conditions: Homo sapiens. In a few lines:
(§4)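 PBMC cells infected with HIV-1 clinical isolates, using an XTT cytopathic assay similar to the CEM assay. EC50 read as protection from viral cytopathic effect.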

Series [6] in a line: (§5) Effective concentration required for antiviral activity against HIV-1 1026-60 in PBMC cells. Type of series: functional, cell-based. The note with it: Homo sapiens. In a few lines: as §4
Series [7] is described as follows: (§6) Effective concentration required for antiviral activity against HIV-1 144-44 in PBMC cells. Type of series: functional, cell-based. The note with it: Homo sapiens. In a few lines:
as §4

A short description of series [8]: Effective concentration required for antiviral activity against HIV-1 RoJo in PBMC cells. It is filed as functional, cell-based. Conditions: Homo sapiens. A digest of the protocol:
as §4

The nature of series [9]: Effective concentration required for antiviral activity against HIV-1 SLKA in PBMC cells. Conditions: Homo sapiens. It is filed as functional, cell-based. In a few lines:
as §4

Series [10] in a line: Effective concentration required for antiviral activity against HIV-1 TEKI in PBMC cells. It is filed as functional, cell-based. The note with it: Homo sapiens. A digest of the protocol: as §4
A short description of series [11]: Effective concentration required for antiviral activity against HIV-1 WeJo in PBMC cells. It is filed as functional, cell-based. The note with it: Homo sapiens. In a few lines: as §4
Series [12] in a line: Tested for cytotoxic activity against HIV-1 1002-60 in PBMC cells. Type of series: cell-based. The note with it: human, read-out: TC50 (the source's name).
Series [13] is described as follows: Tested for cytotoxic activity against HIV-1 1026-60 in PBMC cells. It is filed as cell-based. The note with it: human, read-out: TC50 (the source's name).
Series [14] can be described thus: Tested for cytotoxic activity against HIV-1 144-44 in PBMC cells. Type of series: cell-based. The note with it: human, read-out: TC50 (the source's name).
Series [15] has as its target T1, CYP2C9 (Homo sapiens, UniProt P11712). The series can be described thus: Residual activity of cytochrome P450 at 10 uM.
Series [16] has as its target T2, CYP2D6 (Homo sapiens, UniProt P10635). In words: Residual activity of cytochrome P4502D6 at 1 uM.
Series [17] addresses T3, CYP3A4 (Homo sapiens, UniProt P08684). In words: Residual activity of cytochrome P4503A4 at 1 uM.
Series [18] has as its target T1, CYP2C9. In words: Residual activity of cytochrome P450 2C9 at 1 uM.
Series [19] addresses T2, CYP2D6. In words: Residual activity of cytochrome P4502D6 at 10 uM.
Series [20] concerns the target T3, CYP3A4. The series can be described thus: Residual activity of cytochrome P4503A4 at 10 uM.
For series [21], the target named is T2, CYP2D6. The series can be described thus: Residual activity of cytochrome P4502D6 at 100 uM.
The target in series [22] is T3, CYP3A4. The series can be described thus: Residual activity of cytochrome P4503A4 at 100 uM.
Series [23] concerns the target T1, CYP2C9. The series can be described thus: Residual activity of cytochrome P450 2C9 at 100 uM.
The target in series [24] is Human immunodeficiency virus type 1 protease (Human immunodeficiency virus 1, UniProt Q72874). The series can be described thus: Tested for binding affinity against protease.
Series [25] has as its system PBMC. Described as §3. Type of series: functional, cell-based. Conditions: Homo sapiens. A digest of the protocol:
as §4

Series [26] concerns PBMC. Described as §5. It is filed as functional, cell-based. Conditions: Homo sapiens. A digest of the protocol: as §4
For series [27], the system named is PBMC. The series is described as §6. Type of series: functional, cell-based. The note with it: Homo sapiens. In a few lines: as §4

T3 sequence (P08684 whole entry): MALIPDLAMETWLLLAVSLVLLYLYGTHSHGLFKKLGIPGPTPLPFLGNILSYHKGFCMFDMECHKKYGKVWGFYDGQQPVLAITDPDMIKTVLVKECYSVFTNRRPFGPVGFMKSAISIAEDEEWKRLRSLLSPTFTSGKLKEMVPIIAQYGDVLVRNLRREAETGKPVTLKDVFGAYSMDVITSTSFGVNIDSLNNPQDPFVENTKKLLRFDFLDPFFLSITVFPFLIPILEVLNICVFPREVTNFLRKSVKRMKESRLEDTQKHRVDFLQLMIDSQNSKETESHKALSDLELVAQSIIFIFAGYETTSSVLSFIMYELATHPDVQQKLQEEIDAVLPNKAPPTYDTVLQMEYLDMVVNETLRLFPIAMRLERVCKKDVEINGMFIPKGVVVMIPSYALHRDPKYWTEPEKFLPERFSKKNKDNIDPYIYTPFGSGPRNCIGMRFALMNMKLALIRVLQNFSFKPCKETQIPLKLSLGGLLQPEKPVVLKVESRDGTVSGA
T1 sequence (P11712 whole entry): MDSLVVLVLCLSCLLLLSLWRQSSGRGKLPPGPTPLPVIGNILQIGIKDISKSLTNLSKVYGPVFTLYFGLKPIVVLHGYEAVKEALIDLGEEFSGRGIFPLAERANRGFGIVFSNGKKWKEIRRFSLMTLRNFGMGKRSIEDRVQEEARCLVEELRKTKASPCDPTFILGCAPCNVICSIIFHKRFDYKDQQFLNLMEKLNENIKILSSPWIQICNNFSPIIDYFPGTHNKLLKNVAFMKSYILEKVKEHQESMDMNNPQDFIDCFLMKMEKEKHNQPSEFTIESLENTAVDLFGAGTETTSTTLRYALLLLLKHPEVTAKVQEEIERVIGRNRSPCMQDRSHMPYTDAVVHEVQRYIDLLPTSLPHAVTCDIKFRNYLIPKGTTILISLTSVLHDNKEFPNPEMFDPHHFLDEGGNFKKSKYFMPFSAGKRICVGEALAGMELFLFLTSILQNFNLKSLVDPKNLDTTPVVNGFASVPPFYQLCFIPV
T2 sequence (P10635 whole entry): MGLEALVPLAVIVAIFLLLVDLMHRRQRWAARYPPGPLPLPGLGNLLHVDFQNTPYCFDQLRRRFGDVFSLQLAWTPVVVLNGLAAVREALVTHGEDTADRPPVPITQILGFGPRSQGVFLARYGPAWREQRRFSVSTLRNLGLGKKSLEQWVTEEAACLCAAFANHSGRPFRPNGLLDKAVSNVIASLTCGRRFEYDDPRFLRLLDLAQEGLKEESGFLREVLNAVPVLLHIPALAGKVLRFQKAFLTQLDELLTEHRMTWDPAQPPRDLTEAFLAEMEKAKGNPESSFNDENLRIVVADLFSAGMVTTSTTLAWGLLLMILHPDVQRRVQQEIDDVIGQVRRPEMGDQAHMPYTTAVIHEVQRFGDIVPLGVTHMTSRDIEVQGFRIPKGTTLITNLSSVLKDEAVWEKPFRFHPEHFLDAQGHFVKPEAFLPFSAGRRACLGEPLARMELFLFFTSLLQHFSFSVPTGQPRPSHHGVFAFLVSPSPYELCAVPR

For `Cc1cc(SC2=C(O)O[C@](CCc3ccc(O)cc3)(C(C)C)CC2=O)c(C(C)(C)C)cc1N` (stereo in doubt; 1R), the CC50 in series [1] turned out to be 215 µM. This compound yielded an EC50 in [2] (ccrf-cem) of 91000 nM.
In turn, `Cc1cc(SC2=C(O)O[C@](CCc3ccc(O)cc3)(C(C)C)CC2=O)c(C(C)(C)C)cc1N` (stereo in doubt; 1S) came in with an AUC in series [3] of 46300 ng·h/mL. Besides, the CC50 in series [4] is 215 µM; in series [12], over 100 µM; in [13], over 100 µM; in series [14] (pooled result: one value given for 5 cell lines, strains, targets or settings) it was over 100 µM. Further, the EC50 in series [5] stood at 740 nM; in [6], 310 nM; in [7] it was 240 nM; in [8], 200 nM; in [9], 220 nM; in series [10], 590 nM. In addition, the EC50 in series [11] stood at 250 nM; in series [2] (ccrf-cem) it was 490 nM. The residual activity at 10 µM in series [15] was 75.5%; in series [19], 95%; in series [20], 96.8%. Also, the residual activity at 1 µM is 105% in [16], 103% in series [17] and 93.2% in [18]. The residual activity at 100 µM in [21] was found to be 56.7%; in series [22], 41.1%; in series [23], 21.6%.
On to `Cc1cc(SC2=C(O)OC(CCc3ccccc3)(C(C)C)CC2=O)c(C(C)(C)C)cc1NS(=O)(=O)c1ccc(C(F)(F)F)cc1` (centres undefined), for which the CC50 in series [4] was 24 µM. The compound also came in with a Ki in series [24] of 27 nM. Further, the EC50 in series [2] (Human immunodeficiency virus 1, CCRF-CEM) is 700 nM.
Turning to `CC(C)(C)NC(=O)[C@@H]1CN(Cc2cccnc2)CCN1C[C@@H](O)C[C@@H](Cc1ccccc1)C(=O)N[C@H]1c2ccccc2C[C@H]1O`, the half-maximal effective concentration (EC50) is over 100 µM in [25], 16.6 µM in [26] and 3000 nM in series [27]. Also, the CC50 in series [12], in series [13] and in series [14] was over 100 µM each time. Besides, the residual activity at 10 µM in [15] was 89%; in [19], 82%. Further, the residual activity at 1 µM stood at 100% in series [16] and 93% in series [18]. The residual activity at 100 µM in series [21] came to 31%; in series [23], 68%.
